{"source": "paper PMC2917810", "about": "(Chemical biology & drug design, 2008)", "key": {"[1]": {"assay": "Solubility and aggregation of soluble peptides", "type": "physicochemical"}, "RGS4 [2]": {"system": "RGS4", "conditions": "cited from earlier work"}, "RGS4Δ51N": {"target": "T1, RGS4Δ51N (Homo sapiens, UniProt P49798)", "T1 sequence (P49798 52-205 limits assumed)": "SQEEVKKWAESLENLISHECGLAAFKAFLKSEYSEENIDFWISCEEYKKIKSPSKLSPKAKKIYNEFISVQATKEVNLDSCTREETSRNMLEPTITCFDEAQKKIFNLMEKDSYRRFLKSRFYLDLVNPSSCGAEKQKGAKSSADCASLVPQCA", "assay": "Single turnover RGS-stimulated Gαo GTPase", "type": "biochemical", "conditions": "for inhibition of RGS4 activity (rate of RGS stimulated Gαo GTP hydrolysis): purified proteins, mean ± S.E.M., n ≥3, SEM; for activity on RGS4 GAP activity: single turnover GAP assay, RGS4Δ51N 75–125 nM", "outline": "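Single-turnover GTP hydrolysis by purified rat His6-Gαo with γ[32P]GTP, stimulated by human MBP-His6-RGS4Δ51N (75–125 nM). Soluble disulfide-cyclized peptides (≥95% pure) were tested at 50 μM, or lower where solubility limited. Rates came from time courses, reported as percent decrease in the RGS-stimulated rate; IC50 estimated from these single-concentration inhibitions. Mean ± S.E.M., n ≥3; t-test.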"}, "RGS7box": {"system": "RGS7box", "assay": "Single turnover GAP assay, RGS7", "type": "biochemical, human", "conditions": "RGS7box 500 nM", "outline": "(§1)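 Single-turnover GTP hydrolysis by purified rat His6-Gαo with γ[32P]GTP, with or without RGS. The RGS proteins were human MBP-His6 constructs, purified on amylose then Ni-NTA: full-length RGS16 at 1.5 μM, RGS19Δ11C at 200 nM, and the RGS7 RGS domain (nucleotides 915–1359) at 500 nM. Test peptides were soluble, cyclized, and ≥95% pure.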"}, "RGS16": {"system": "RGS16", "assay": "Single turnover GAP assay, RGS16", "type": "biochemical, human", "conditions": "RGS16 1.5 μM", "outline": "as §1"}, "RGS4Δ51N-Alexa Fluor 532": {"system": "RGS4Δ51N-Alexa Fluor 532", "assay": "FACScan flow cytometry binding of bead-bound peptides", "design": "species or system human", "conditions": "peptides on beads, 25 nM RGS4Δ51N-Alexa Fluor 532", "outline": "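Hit peptides resynthesized and disulfide-cyclized on 20 μm TentaGel beads; about 5 × 10^3 beads per sample (at most 5 nmoles peptide) washed, then incubated with RGS4Δ51N-Alexa Fluor 532 for at least 15 min at room temperature, protected from light. FACScan gated on acetylated TentaGel control beads, no compensation; their signal subtracted as background. Duplicates; one-way ANOVA with Bonferroni post-test.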"}, "RGS4 [3]": {"system": "RGS4", "conditions": "membrane based steady state GTPase assay; cited from earlier work"}}, "note": "Where two headings read alike, the source gives them in different places. Positions of bridges follow the written chain, without caps; N, C: chain ends. Residues, ends and D or L forms follow the SMILES beside them.", "data": [{"molecule": "KLc[CHGYC]H-NH2, S-S (disulfide) [compound 11]", "values": [{"measurement": "aggregation", "setting": "[1]; not evaluated in GAP assay for this reason", "value": "signs of aggregation"}]}, {"molecule": "Ac-Val-Lys-c[Cys-Thr-Ser-Ile-Cys]-Glu-NH2, S-S (disulfide) [BR2]", "values": [{"measurement": "activity as RGS4 inhibitor", "setting": "RGS4 [2]", "value": "inactive"}]}, {"molecule": "14nd: free N-terminal, disulfide bridged version of hit 14 (H-KHCYGFCK-NH2; disulfide 3-7; SMILES NCCCC[C@H](NC(=O)[C@@H]1CSSC[C@H](NC(=O)[C@H](Cc2c[nH]cn2)NC(=O)[C@@H](N)CCCCN)C(=O)N[C@@H](Cc2ccc(O)cc2)C(=O)NCC(=O)N[C@@H](Cc2ccccc2)C(=O)N1)C(N)=O)", "values": [{"measurement": "solubility", "setting": "[1]; could not be tested at 50 μM in GAP assay, solubility verified by HPLC", "value": "limited by solubility"}]}, {"molecule": "1nd: free N-terminal, disulfide bridged version of hit 1 (H-YNCQGECE-NH2; disulfide 3-7; SMILES NC(=O)CC[C@@H]1NC(=O)[C@@H](NC(=O)[C@H](CC(N)=O)NC(=O)[C@@H](N)Cc2ccc(O)cc2)CSSC[C@@H](C(=O)N[C@@H](CCC(=O)O)C(N)=O)NC(=O)[C@H](CCC(=O)O)NC(=O)CNC1=O)", "values": [{"measurement": "inhibition of RGS4 activity (rate of RGS stimulated Gαo GTP hydrolysis)", "setting": "RGS4Δ51N; 50 μM peptide in solution", "value": "33 ± 15", "unit": "%"}]}, {"molecule": "C[C@@H](O)[C@@H]1NC(=O)CNC(=O)[C@H](Cc2ccccc2)NC(=O)[C@@H](NC(=O)[C@@H](NC(=O)CN)[C@@H](C)O)CSSC[C@@H](C(=O)N[C@@H](Cc2c[nH]c3ccccc23)C(N)=O)NC1=O", "note": "[2nd, Gly-Thr-c[Cys-Phe-Gly-Thr-Cys]-Trp-NH2, S-S] (H-GTCFGTCW-NH2; disulfide 3-7)", "values": [{"measurement": "IC50", "setting": "RGS4Δ51N", "value": "~50", "unit": "µM"}, {"measurement": "inhibition of RGS4 activity (rate of RGS stimulated Gαo GTP hydrolysis)", "setting": "RGS4Δ51N; 50 μM peptide in solution", "value": "48 ± 7", "unit": "%"}, {"measurement": "activity against RGS7", "setting": "RGS7box", "value": "inactive"}, {"measurement": "activity against RGS16", "setting": "RGS16", "value": "inactive"}]}, {"molecule": "Ac-Val-Lys-[Cys-Thr-Gly-Phe-Cys]-Glu-NH2, S-S (disulfide) [peptide 20 in Roof et al]", "values": [{"measurement": "inhibited RGS4 GAP activity", "setting": "RGS4 [2]; at 100 μM", "value": "~40", "unit": "%"}]}, {"molecule": "2nl: free N-terminal linear version of peptide 2 (H-GTCFGTCW-NH2; cysteine pairing not given here)", "values": [{"measurement": "activity on RGS4 GAP activity", "setting": "RGS4Δ51N", "value": "inactive"}]}, {"molecule": "4nd: free N-terminal, disulfide bridged version of hit 4 (H-KVCMGGCT-NH2; disulfide 3-7; SMILES CSCC[C@@H]1NC(=O)[C@@H](NC(=O)[C@@H](NC(=O)[C@@H](N)CCCCN)C(C)C)CSSC[C@@H](C(=O)N[C@H](C(N)=O)[C@@H](C)O)NC(=O)CNC(=O)CNC1=O)", "values": [{"measurement": "inhibition of RGS4 activity (rate of RGS stimulated Gαo GTP hydrolysis)", "setting": "RGS4Δ51N; 50 μM peptide in solution", "value": "33 ± 16", "unit": "%"}]}, {"molecule": "KVc[CMGGC]T-NH2, S-S (disulfide) [compound 4]", "values": [{"measurement": "binding to RGS4Δ51N in FACScan assay", "setting": "RGS4Δ51N-Alexa Fluor 532", "value": "bound RGS4 so well"}, {"measurement": "activity on RGS4 GAP activity", "setting": "RGS4Δ51N", "value": "little effect"}]}, {"molecule": "Ac-Val-Lys-c[Cys-Thr-Gly-Ile-Cys]-Glu-NH2, S-S (disulfide) [YJ34, reference compound]", "values": [{"measurement": "solubility", "setting": "[1]", "value": "limited by solubility"}, {"measurement": "IC50", "setting": "RGS4 [3]", "value": 26, "unit": "µM"}]}, {"molecule": "CC(=O)NCC(=O)N[C@H](C(=O)N[C@H]1CSSC[C@@H](C(=O)N[C@@H](Cc2c[nH]c3ccccc23)C(N)=O)NC(=O)[C@H]([C@@H](C)O)NC(=O)CNC(=O)[C@H](Cc2ccccc2)NC1=O)[C@@H](C)O", "note": "[2ad, Ac-Gly-Thr-c[Cys-Phe-Gly-Thr-Cys]-Trp-NH2, S-S] (Ac-GTCFGTCW-NH2; disulfide 3-7)", "values": [{"measurement": "IC50", "setting": "RGS4Δ51N", "value": "~50", "unit": "µM"}, {"measurement": "inhibition of RGS4 activity (rate of RGS stimulated Gαo GTP hydrolysis)", "setting": "RGS4Δ51N; 25 μM peptide (limited by solubility)", "value": "30 ± 12", "unit": "%"}, {"measurement": "activity against RGS7", "setting": "RGS7box", "value": "inactive"}, {"measurement": "activity against RGS16", "setting": "RGS16", "value": "inactive"}, {"measurement": "solubility", "setting": "[1]", "value": "limited by solubility"}]}, {"molecule": "2al: acetylated linear version of peptide 2 (Ac-GTCFGTCW-NH2; cysteine pairing not given here)", "values": [{"measurement": "activity on RGS4 GAP activity", "setting": "RGS4Δ51N", "value": "inactive"}]}]}
